From ChEMBL document CHEMBL3232870, “Discovery of 3-(4-methanesulfonylphenoxy)-N-[1-(2-methoxy-ethoxymethyl)-1H-pyrazol-3-yl]-5-(3-methylpyridin-2-yl)-benzamide as a novel glucokinase activator (GKA) for the treatment of type 2 diabetes mellitus” (Bioorg Med Chem, 2014)

Tests used:
Mus musculus [1] = experiment: Toxicity in C57BL/J6 mouse assessed as hypoglycemia at 150 mg/kg, po; settings: in vivo
Rattus norvegicus = experiment: Toxicity in Sprague-Dawley rat assessed as multinucleated giant cells in testis at 250 to 1000 mg/kg, po by hematoxylin and eosin staining-based microscopy; assay type: organism-based; design: dose 250-1000 mg/kg, route oral; settings: in vivo
How it was run: (§1)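 Sprague–Dawley rats of both sexes, 5 weeks old at arrival, received daily oral gavage at 0, 250, 500 or 1000 mg/kg/day for 14 days. Vehicle was 0.5% methylcellulose at 10 mL/kg. Toxicokinetics were taken on Day 1 and Day 14. Necropsy was by Day 15. Testis was fixed in modified Davidson's fixative, paraffin-sectioned and H&E-stained, with histopathology on control and high-dose groups only.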

[2] = Tmax in ICR mouse at 3 mg/kg, iv and 10 mg/kg, po; assay type: ADME, organism-based; settings: in vivo
How it was run: (§2)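 Male ICR mice and 7-week-old SD rats received a 3 mg/kg iv bolus or a 10 mg/kg oral gavage dose. Plasma was precipitated with 2 volumes of acetonitrile and analysed by HPLC. Parameters came from noncompartmental analysis.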

[3] = Tmax in male Sprague-Dawley rat at 250 mg/kg, po measured on day 1; assay type: ADME, organism-based; design: dose 250 mg/kg, route oral; settings: in vivo
How it was run: as §1

[4] = AUC (0 to t) in male Sprague-Dawley rat at 500 mg/kg, po measured on day 14; assay type: ADME, organism-based; design: dose 500 mg/kg, route oral; settings: plasma
How it was run: (§3)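 Sprague–Dawley rats, 5 weeks old at arrival, both sexes. Given the compound by oral gavage once daily for 14 days at 0, 250, 500 or 1000 mg/kg/day, with 0.5% methylcellulose as vehicle. Toxicokinetic parameters were determined on Day 1 and Day 14.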

[5] = Increase in 11 mM glucose-stimulated insulin secretion in Sprague-Dawley rat Pancreatic islet measured for 1 hr by ELISA; assay type: functional
How it was run: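 Islets isolated from male Sprague–Dawley rat pancreas, five per well. Islets were pre-incubated 30 min in HEPES-buffered Krebs–Ringer buffer (pH 7.4) with low glucose, then moved to the same buffer with glucose (11 mM) plus test compound. Static incubation ran at 37 °C in a shaking waterbath under 5% CO₂. Buffer was sampled at 1 h, insulin measured by ELISA, and reported as % increase versus control.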

Salmonella typhimurium [6] = experiment: Genotoxicity in Salmonella typhimurium TA98 assessed as increase in number of revertants at 1.5 to 5000 ug/plate by Ames test in presence of S9 fraction; assay type: toxicity, organism-based; settings: salmonella enterica subsp. enterica serovar typhimurium
How it was run: (§4)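 Ames reverse mutation test by direct plate incorporation in S. typhimurium TA98 and TA100, with or without Aroclor 1254-induced rat liver S9 mix. Compound in DMSO at 1.5–5000 µg/plate, plated in top agar, incubated 37 °C for about 50 h, then revertant colonies counted. Plates were checked for precipitation and cytotoxicity. A positive was a reproducible, dose-related increase in revertants of more than 2-fold.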

[7] = AUC (0 to t) in male Sprague-Dawley rat at 1000 mg/kg, po measured on day 14; assay type: ADME, organism-based; design: dose 1000 mg/kg, route oral; settings: plasma
How it was run: as §3

[8] = Tmax in female Sprague-Dawley rat at 250 mg/kg, po measured on day 14; assay type: ADME, organism-based; design: dose 250 mg/kg, route oral; settings: in vivo
How it was run: as §1

[9] = Tmax in male Sprague-Dawley rat at 1000 mg/kg, po measured on day 1; assay type: ADME, organism-based; design: dose 1000 mg/kg, route oral; settings: in vivo
How it was run: as §1

[10] = AUC (0 to t) in male Sprague-Dawley rat at 500 mg/kg, po measured on day 1; assay type: ADME, organism-based; design: dose 500 mg/kg, route oral; settings: plasma
How it was run: as §3

[11] = Oral bioavailability in Sprague-Dawley rat at 10 mg/kg; assay type: ADME, organism-based; settings: in vivo
How it was run: as §2

Canis familiaris [12] = experiment: Toxicity in Beagle dog assessed as testicular effect administered repeated dose level of 1000 mg/kg/day, po administered on days 3, 6 and 8 by hematoxylin and eosin staining-based microscopy; assay type: organism-based, Canis lupus familiaris; design: route oral; settings: in vivo
How it was run: (§5)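 Dogs received escalating oral doses of 100, 300 and 1000 mg/kg/day over 8 days (Days 3, 6 and 8 for each dose). Vehicle was 0.5% methylcellulose at 5 mL/kg. Two animals were necropsied at termination, and testes were fixed in modified Davidson's fixative, paraffin-embedded, H&E-stained and examined microscopically.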

[13] = AUC (0 to t) in female Sprague-Dawley rat at 250 mg/kg, po measured on day 14; assay type: ADME, organism-based; design: dose 250 mg/kg, route oral; settings: plasma
How it was run: as §3

[14] = Cmax in male Sprague-Dawley rat at 1000 mg/kg, po measured on day 1; assay type: ADME, organism-based; design: dose 1000 mg/kg, route oral; settings: in vivo
How it was run: as §3

Canis familiaris [15] = experiment: Toxicity in Beagle dog assessed as testicular effect administered repeated dose level of 300 mg/kg/day, po administered on days 3, 6 and 8 by hematoxylin and eosin staining-based microscopy; assay type: organism-based, Canis lupus familiaris; design: route oral; settings: in vivo
How it was run: as §5

[16] = AUC (0 to t) in female Sprague-Dawley rat at 500 mg/kg, po measured on day 14; assay type: ADME, organism-based; design: dose 500 mg/kg, route oral; settings: plasma
How it was run: as §3

[17] = Cmax in female Sprague-Dawley rat at 500 mg/kg, po measured on day 1; assay type: ADME, organism-based; design: dose 500 mg/kg, route oral; settings: in vivo
How it was run: as §3

Salmonella typhimurium [18] = experiment: Genotoxicity in Salmonella typhimurium TA100 assessed as increase in number of revertants at 1.5 to 5000 ug/plate by Ames test in absence of S9 fraction; assay type: toxicity, organism-based; settings: salmonella enterica subsp. enterica serovar typhimurium
How it was run: as §4

Mus musculus [19] = experiment: Toxicity in C57BL/J6 db/db mouse assessed as effect on body weight at 50 mg/kg, po; assay type: organism-based; design: dose 50 mg/kg, route oral; settings: in vivo
[20] = Tmax in female Sprague-Dawley rat at 500 mg/kg, po measured on day 14; assay type: ADME, organism-based; design: dose 500 mg/kg, route oral; settings: in vivo
How it was run: as §1

Salmonella typhimurium [21] = experiment: Genotoxicity in Salmonella typhimurium TA98 assessed as increase in number of revertants at 1.5 to 5000 ug/plate by Ames test in absence of S9 fraction; assay type: toxicity, organism-based; settings: salmonella enterica subsp. enterica serovar typhimurium
How it was run: as §4

[22] = Cmax in female Sprague-Dawley rat at 250 mg/kg, po measured on day 14; assay type: ADME, organism-based; design: dose 250 mg/kg, route oral; settings: in vivo
How it was run: as §3

Structure (SMILES): COCCOCn1ccc(NC(=O)c2cc(Oc3ccc(S(C)(=O)=O)cc3)cc(-c3ncccc3C)c2)n1
- Activity (Mus musculus [1]): Non-toxic
- Activity (Rattus norvegicus): Non-toxic
- Tmax [2]: 15 min
- Tmax [3]: 2.7 h
- AUC(0-t) [4]: 13600 ng·h/mL
- fold change (FC) [5]: 3
- Activity (Salmonella typhimurium [6]): Non-toxic
- AUC(0-t) [7]: 25000 ng·h/mL
- Tmax [8]: 1.3 h
- Tmax [9]: 4 h
- AUC(0-t) [10]: 16900 ng·h/mL
- bioavailability [11]: 22%
- Activity (Canis familiaris [12]): Non-toxic
- AUC(0-t) [13]: 17600 ng·h/mL
- Cmax [14]: 4250 ng/mL
- Activity (Canis familiaris [15]): Non-toxic
- AUC(0-t) [16]: 16300 ng·h/mL
- Cmax [17]: 4300 ng/mL
- Activity (Salmonella typhimurium [18]): Non-toxic
- Activity (Mus musculus [19]): Non-toxic
- Tmax [20]: 1.3 h
- Activity (Salmonella typhimurium [21]): Non-toxic
- Cmax [22]: 5200 ng/mL
